According to ChEMBL document CHEMBL4049414, “Can We Make Small Molecules Lean? Optimization of a Highly Lipophilic TarO Inhibitor” (J Med Chem, 2017):
Activity calls are given as the source filed them. The rule behind the calls is not given here.

Assays:
[1] = Inhibition of TarO in methicillin-resistant Staphylococcus aureus membranes assessed as reduction in C55-P-P-GlcNAc production using C55-P as substrate in presence of UDP-GlcNAc by LC-MS analysis
Staphylococcus aureus [2] = assay: Growth inhibition of methicillin-resistant Staphylococcus aureus COL after 20 hrs
Method in brief: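 MRSA COL grown with compound alone, with no antibiotic added. Growth read by OD600. The value is the minimum concentration that inhibits 95% of growth (iMITC95).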

[3] = system: Staphylococcus aureus subsp. aureus COL; assay: Inhibition of methicillin-resistant Staphylococcus aureus COL TarO assessed as compound concentration required for potentiation of imipenem-mediated bacterial growth inhibition by 95% after 20 hrs
Method in brief: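 MRSA COL grown with compound in the presence of imipenem at 4 μg/mL. Growth read by OD600. The value is the minimum concentration that inhibits 95% of growth (sMITC95).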

[4] = Solubility of the compound in PBS buffer; format: physicochemical
Mus musculus = assay: Toxicity in mouse at 50 mg/kg, sc; format: organism-based; details: in vivo
[5] = AUC (0 to infinity) in mouse at 2 mg/kg, iv; format: ADME, organism-based; design: dose 2 mg/kg, time infinity, route intravenous; details: in vivo
[6] = Tmax in mouse lung at 50 mg/kg, sc; format: ADME, organism-based
[7] = Ratio of AUC (0 to x) in mouse spleen to AUC (0 to x) in mouse blood at 50 mg/kg, sc; format: ADME, organism-based; details: read-out: Ratio AUC
[8] = Volume of distribution at steady state in mouse at 2 mg/kg, iv; format: ADME, organism-based; details: in vivo, read-out: Vdss
[9] = Cmax in mouse kidney at 50 mg/kg, sc; format: ADME, organism-based; design: dose 50 mg/kg, route subcutaneous
[10] = AUC (0 to x) in mouse spleen at 50 mg/kg, sc; format: ADME, organism-based
[11] = Ratio of Cmax in mouse spleen to Cmax in mouse blood at 50 mg/kg, sc; format: ADME, organism-based
[12] = AUC (0 to infinity) in rat at 1 mg/kg, iv; format: ADME, organism-based; design: dose 1 mg/kg, time infinity, route intravenous; details: in vivo
[13] = Cmax in mouse liver at 50 mg/kg, sc; format: ADME, organism-based; design: dose 50 mg/kg, route subcutaneous
[14] = Cmax in mouse spleen at 50 mg/kg, sc; format: ADME, organism-based; design: dose 50 mg/kg, route subcutaneous
[15] = Tmax in mouse blood at 50 mg/kg, sc; format: ADME, organism-based
Staphylococcus aureus [16] = assay: (§1) Potentiation of imipenem-induced antibacterial activity against methicillin-resistant Staphylococcus aureus COL MB 5393 infected in neutropenic balb/c mouse assessed as log reduction in bacterial burden in kidney at 50 mg/kg, sc administered three times per day at 2, 5 and 8 hrs post challenge cotreated with imipenem measured 24 hrs post challenge; format: functional
[17] = AUC (0 to x) in mouse blood at 50 mg/kg, sc; format: ADME, organism-based
[18] = Terminal half life in mouse at 2 mg/kg, iv; format: ADME, organism-based; details: in vivo, read-out: beta t1/2 (converted)
[19] = Tmax in mouse spleen at 50 mg/kg, sc; format: ADME, organism-based
Staphylococcus aureus [20] = assay: Antibacterial activity against methicillin-resistant Staphylococcus aureus COL MB 5393 infected in neutropenic balb/c mouse assessed as reduction in bacterial burden in kidney at 12.5 to 50 mg/kg, sc administered three times per day at 2, 5 and 8 hrs post challenge measured 24 hrs post challenge; format: functional, organism-based
Staphylococcus aureus [21] = assay: as §1, with “25” for “50”; format: functional
Staphylococcus aureus [22] = assay: as §1, with “as” for “as log”, “12.5” for “50”; format: functional, organism-based
[23] = AUC (0 to x) in mouse liver at 50 mg/kg, sc; format: ADME, organism-based
[24] = AUC (0 to x) in mouse lung at 50 mg/kg, sc; format: ADME, organism-based
Staphylococcus aureus [25] = assay: Potentiation of imipenem-induced antibacterial activity against methicillin-resistant Staphylococcus aureus COL MB 5393 infected in sc dosed neutropenic balb/c mouse assessed as reduction in bacterial burden in kidney administered three times per day at 2, 5 and 8 hrs post challenge cotreated with imipenem measured 24 hrs post challenge; format: functional, organism-based
[26] = Clearance in rat at 1 mg/kg, iv; format: ADME, organism-based; details: in vivo
[27] = Cmax in mouse lung at 50 mg/kg, sc; format: ADME, organism-based; design: dose 50 mg/kg, route subcutaneous
[28] = AUC (0 to x) in mouse kidney at 50 mg/kg, sc; format: ADME, organism-based
[29] = Tmax in mouse liver at 50 mg/kg, sc; format: ADME, organism-based
[30] = Tmax in mouse kidney at 50 mg/kg, sc; format: ADME, organism-based
[31] = Terminal half life in rat at 1 mg/kg, iv; format: ADME, organism-based; details: in vivo, read-out: beta t1/2 (converted)
[32] = Volume of distribution at steady state in rat at 1 mg/kg, iv; format: ADME, organism-based; details: in vivo, read-out: Vdss
[33] = Cmax in mouse blood at 50 mg/kg, sc; format: ADME, organism-based; design: dose 50 mg/kg, route subcutaneous
[34] = Clearance in mouse at 2 mg/kg, iv; format: ADME, organism-based; details: in vivo
Staphylococcus aureus [35] = assay: Antibacterial activity against methicillin-resistant Staphylococcus aureus COL MB 5393 infected in balb/c mouse assessed as reduction in bacterial burden in kidney at 5 mg/kg, sc administered 2 to 8 hrs post challenge measured 24 hrs post challenge; format: functional, organism-based
[36] = Inhibition of methicillin-resistant Staphylococcus aureus COL TarO assessed as late stage targocil suppression after 20 hrs; design: species or system Staphylococcus aureus subsp. aureus COL
[37] = Inhibition of methicillin-resistant Staphylococcus aureus COL TarO assessed as suppression of bacteriophage K-mediated cell lysis; design: species or system Staphylococcus aureus subsp. aureus COL

## O=C(O)C[C@H]1[C@@H](c2cc(F)cc(C(F)(F)F)c2)OC(=O)N1C(=O)NCc1cncc2ccccc12
[1]
  IC50: > 200 µM
Staphylococcus aureus [2]
  MITC95: > 200 µM
[3]
  MITC95: > 200000 nM

## C[C@H]1[C@@H](c2cc(C(F)(F)F)cc(C(F)(F)F)c2)OC(=O)N1C(=O)Cc1cccc2ccccc12
[1]
  IC50: 0.125 to 0.171 µM
Staphylococcus aureus [2]
  MITC95: > 200 µM
[3]
  MITC95: 900 nM
[4]
  solubility: < 1 µM

## O=C(O)[C@H]1[C@@H](c2cccc(C(F)(F)F)c2)OC(=O)N1C(=O)NCc1cncc2ccccc12
[1]
  IC50: > 200 µM
Staphylococcus aureus [2]
  MITC95: > 200 µM
[3]
  MITC95: > 200000 nM

## C[C@H]1[C@@H](c2cccc(C(F)(F)F)c2)OC(=O)N1C(=O)NCc1cncc2ccccc12
Mus musculus
  Activity: Non-Toxic
[5]
  AUC(0-inf): 1.26 µM·h
[6]
  Tmax: 0.7 h
[7]
  Kp: 6 to 8
[1]
  IC50: 0.162 µM
[8]
  Vd: 13.1 to 13.5 L/kg
[9]
  Cmax: 95 µM
[10]
  AUC: 75 µM·h
[11]
  Kp: 6 to 8
[12]
  AUC(0-inf): 0.42 µM·h
[13]
  Cmax: 101 µM
[14]
  Cmax: 29 µM
[15]
  Tmax: 0.5 h
Staphylococcus aureus [16]
  log(activity): 2.5
[17]
  AUC: 9.9 µM·h
[18]
  half-life: 6.4 h
[19]
  Tmax: 1 h
Staphylococcus aureus [20]
  Activity: inactive
Staphylococcus aureus [21]
  log(activity): 2
Staphylococcus aureus [22]
  Activity: inactive
[23]
  AUC: 322 µM·h
[24]
  AUC: 123 µM·h
Staphylococcus aureus [25]
  Activity: Dose-dependent effect
[26]
  clearance: 92.7 to 93 mL/min/kg
[27]
  Cmax: 43.7 µM
[28]
  AUC: 336 µM·h
Staphylococcus aureus [2]
  MITC95: > 200 µM
[29]
  Tmax: 1 h
[3]
  MITC95: 250 nM
[30]
  Tmax: 1 h
[31]
  half-life: 1.7 h
[32]
  Vd: 6.6 L/kg
[33]
  Cmax: 4.9 µM
[34]
  clearance: 61 to 61.4 mL/min/kg

## C[C@H]1[C@@H](c2ccccn2)OC(=O)N1C(=O)NCCc1cccc2ccccc12
[1]
  IC50: 16 µM
[3]
  MITC95: > 200000 nM

## C[C@H]1[C@@H](c2cc(C(F)(F)F)cc(C(F)(F)F)c2)OC(=O)N1CCC(=O)N1CCOc2ccccc21
[1]
  IC50: > 200 µM
[3]
  MITC95: > 200000 nM

## C[C@H]1[C@@H](c2cc(C(F)(F)F)cc(C(F)(F)F)c2)OC(=O)N1CCCc1cccc2ccccc12
[1]
  IC50: 0.038 µM

## C[C@H]1[C@@H](c2cc(F)cc(C(F)(F)F)c2)OC(=O)N1C(=O)NCc1cncc2ccccc12
[1]
  IC50: 0.025 µM
Staphylococcus aureus [2]
  MITC95: > 200 µM
[3]
  MITC95: 125 nM

## C[C@@H](O)[C@H]1C(=O)N2C(C(=O)O)=C(SCCNC=N)C[C@H]12
Staphylococcus aureus [35]
  Activity: inactive

## C[C@H]1[C@@H](c2cc(C(F)(F)F)cc(C(F)(F)F)c2)OC(=O)N1C(=O)CCc1cccc2ccccc12
[1]
  IC50: 0.009 µM
Staphylococcus aureus [2]
  MITC95: > 200 µM
[3]
  MITC95: 15 nM

## C[C@H]1[C@@H](c2cc(C(F)(F)F)cc(C(F)(F)F)c2)OC(=O)N1C(=O)NCc1cncc2ccccc12
[1]
  IC50: 0.029 µM
[36]
  IC50: 0.191 µM
Staphylococcus aureus [2]
  MITC95: > 200 µM
[3]
  MITC95: 31 nM
[37]
  IC50: 0.094 µM

## C[C@H]1[C@@H](c2cc(C(F)(F)F)cc(C(F)(F)F)c2)OC(=O)N1C(=O)NCc1cncc2cccnc12
[1]
  IC50: 0.012 µM
Staphylococcus aureus [2]
  MITC95: > 200 µM
[3]
  MITC95: 125 nM

## O=C(NCc1cncc2ccccc12)N1C(=O)O[C@H](c2cccc(C(F)(F)F)c2)[C@@H]1CO
[1]
  IC50: 0.3 µM
Staphylococcus aureus [2]
  MITC95: > 200 µM
[3]
  MITC95: 650 nM

## C[C@H]1[C@@H](c2cccc(C(F)(F)F)c2)OC(=O)N1C(=O)NCc1cncc2cccnc12
[1]
  IC50: 0.402 µM
Staphylococcus aureus [2]
  MITC95: > 200 µM
[3]
  MITC95: 970 nM
